Columns and labels:
COX-1 = conditions: cellular as well as cell-free assays; ref Albert et al. (2002); cited from earlier work
5-LOX = conditions: cellular as well as cell-free assays; ref Albert et al. (2002); cited from earlier work
[1] = system: 5-LOX catalyzed LTB4 formation; assay: In vitro assay for leukotriene; format: cell-based; conditions: Homo sapiens, Leukocyte, 10 min, read-out: IC50 5-LOX mediated LTB4 formation
Summary of the method: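 Human venous-blood polymorphonuclear leukocytes isolated by sedimentation rate and lysis tolerance; viability checked by 0.4% trypan blue. Cells (4500 cells/mL) were incubated with the ethanol-dissolved test compound, CaCl2, A23187 and arachidonic acid for 10 min at 37 °C with shaking. The reaction was stopped with 10% HCO2H, and LTB4 was measured by competitive EIA.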

Compound	COX-1 inhibition (COX-1)	5-LOX inhibition (5-LOX)	IC50 [1]
CC(C)=CCC[C@]1(C)[C@@H](CC=C(C)C)C[C@@]2(CC=C(C)C)C(=O)[C@]1(C(=O)C(C)C)C(=O)C(CC=C(C)C)=C2O [hyperforin]	dual COX-1/5-LOX inhibitor	dual COX-1/5-LOX inhibitor	–
CC(c1cc2ccccc2s1)N(O)C(N)=O (stereo not drawn) [Zileuton]	–	–	5 µM

— PMC3000598 (Phytochemistry letters, 2008)
